Article PMC2229441 (The Journal of General Physiology, 1998)
Read-outs that look alike come from different tables or passages of the source.

Legend:
patch-clamped mast cells = format: cell-based, rat
Summary of the method: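 Peritoneal mast cells from male Wistar rats (300–350 g), Percoll-purified, held in DMEM/F-12 with 2 mM glutamine at 37°C, 5% CO2. Test peptide is delivered through the patch pipette (IS 2 with 100 μM FURA-2 and EGTA buffering). Degranulation is tracked as membrane capacitance rise after patch rupture; delay is taken at 10% capacitance increase. [Ca2+]i is read from 340/380 nm ratios. Mean ± SEM (cells).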

PtX-treated mast cells = conditions: non–membrane-penetrating dyes; ref Wiesner et al., manuscript in preparation; cited from earlier work

With `Nc1nc2c(ncn2[C@@H]2O[C@H](COP(=O)(O)OP(O)(O)=S)[C@@H](O)[C@H]2O)c(=O)[nH]1` [GDPβS] the “cells in which SP-induced exocytosis was inhibited” value (patch-clamped mast cells; 1 mM GDPβS applied together with 5 μM SP through the patch pipette) was “four of five”.

For `Nc1nc2c(ncn2[C@@H]2O[C@H](COP(=O)(O)OP(=O)(O)OP(O)(O)=S)[C@@H](O)[C@H]2O)c(=O)[nH]1` [GTPγS], the degranulation rate (patch-clamped mast cells; 2.5–5 μM, n = 25, mean ± SEM) was 0.05 ± 0.005 pF/s, the degranulation rate (patch-clamped mast cells; 10–25 μM, n = 16, mean ± SEM) was 0.15 ± 0.03 pF/s and the “shortest time delay, extrapolated to high concentrations” value (patch-clamped mast cells; extrapolation of curves of Fig. 7) was “about 20 s”. For the same molecule, the “cells in which degranulation occurred” value (patch-clamped mast cells; intracellular application at similar concentrations as SP, IS 1) was 41 of 45 and the “membrane capacitance increase in degranulating cells” value (patch-clamped mast cells; intracellular application, IS 1, mean ± SEM (SP n = 31)) was 2.7 ± 0.1 fold.

For carboxyfluorescein, the “translocation into PtX-treated mast cells” value (PtX-treated mast cells) is listed as “not translocated”.
